According to article PMC4758401 (Diabetes, Obesity & Metabolism, 2015):
Read-outs that look alike come from different tables or passages of the source.

Experiments:
Format in all cases: in vivo, patients with type 1 diabetes
plasma glucose = system: plasma glucose
[1] = Adverse events and hypoglycaemia
In short: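 Four-way crossover in adults with type 1 diabetes, one visit per arm over 4 weeks. Before a 600-kcal breakfast, each arm received subcutaneous regular insulin at 30% below the usual rapid-analogue dose, plus a separate masked injection of test compound (6, 9 or 12 mcg/U insulin) or volume-matched placebo. Symptomatic hypoglycaemia was tracked for 24 h after dosing; adverse events were recorded on- and off-treatment.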

glucagon = settings: for Reduction of AUC0–3 h for glucagon: p < 0.05
In short: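 Same crossover design: test compound at 6, 9 or 12 mcg/U insulin or volume-matched placebo, each injected separately alongside subcutaneous regular insulin (30% reduced dose) just before a standard 600-kcal breakfast. Plasma immunoreactive glucagon was measured by radioimmunoassay in samples taken at −15, −5, 15, 30, 45, 60, 90, 120, 150 and 180 min. Incremental AUC0–3 h from baseline was compared with placebo by a linear mixed-effects model (sequence, period, treatment, random patient), two-sided 0.05.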

[2] = all ratios (6, 9 or 12 mcg/unit insulin)

Structure (SMILES): CC[C@H](C)[C@H](NC(=O)[C@@H]1CCCN1C(=O)CNC(=O)[C@H](Cc1ccccc1)NC(=O)[C@H](CC(N)=O)NC(=O)[C@H](CC(N)=O)NC(=O)[C@H](CO)NC(=O)[C@H](CO)NC(=O)[C@H](Cc1c[nH]cn1)NC(=O)[C@@H](NC(=O)[C@H](CC(C)C)NC(=O)[C@H](Cc1ccccc1)NC(=O)[C@H](CC(N)=O)NC(=O)[C@H](C)NC(=O)[C@H](CC(C)C)NC(=O)[C@H](CCCNC(=N)N)NC(=O)[C@H](CCC(N)=O)NC(=O)[C@@H](NC(=O)[C@H](C)NC(=O)[C@@H]1CSSC[C@H](NC(=O)[C@@H](N)CCCCN)C(=O)N[C@@H](CC(N)=O)C(=O)N[C@@H]([C@@H](C)O)C(=O)N[C@@H](C)C(=O)N[C@@H]([C@@H](C)O)C(=O)N1)[C@@H](C)O)C(C)C)C(=O)N[C@@H](CC(C)C)C(=O)N1CCC[C@H]1C(=O)N1CCC[C@H]1C(=O)N[C@H](C(=O)N[C@@H](CC(N)=O)C(=O)N[C@H](C(=O)NCC(=O)N[C@@H](CO)C(=O)N[C@@H](CC(N)=O)C(=O)N[C@H](C(=O)N[C@@H](Cc1ccc(O)cc1)C(N)=O)[C@@H](C)O)C(C)C)[C@@H](C)O [pramlintide]
- Reduction of AUC0–3 h for glucose (plasma glucose; 6 mcg/U ratio vs placebo/insulin, p < 0.001): 60%
- Glucose incremental AUC0–3 h, LS mean difference (plasma glucose; 6 mcg–placebo, p <0.001): -205.98 mg·h/dL
- Glucose incremental AUC0–3 h, LS mean difference (plasma glucose; 6–9 mcg, p 0.890): -6.04 mg·h/dL
- Glucose incremental AUC0–3 h, LS mean difference (plasma glucose; 6–12 mcg, p 0.343): 40.63 mg·h/dL
- Glucose incremental AUC0–3 h, LS mean difference (plasma glucose; 9 mcg–placebo, p <0.001): -199.93 mg·h/dL
- Glucose incremental AUC0–3 h, LS mean difference (plasma glucose; 9–12 mcg, p 0.280): 46.67 mg·h/dL
- Glucose incremental AUC0–3 h, LS mean difference (plasma glucose; 12 mcg–placebo, p <0.001): -246.60 mg·h/dL
- Reduction of 0–3‐h glucose increments (plasma glucose; [2]): > 50%
- Tolerability ([1]; all ratios (6, 9, 12 mcg/U insulin), single meal-time injection): well tolerated
- Symptomatic hypoglycaemia ([1]; during the 24‐h period after pramlintide administration, all ratios): No symptomatic hypoglycaemia occurred
- Nausea ([1]; one patient, accompanying each pramlintide/insulin ratio, able to complete each test meal): mild nausea
- Mild, asymptomatic hypoglycaemia between test meal days ([1]; one patient, after pramlintide 12 mcg/U): hypoglycaemia 5 and 7 days after receiving pramlintide 12 mcg/U
- Reduction of AUC0–3 h for glucagon (glucagon; 6 mcg/U ratio vs placebo/insulin): 57%
- Glucagon incremental AUC0–3 h, LS mean difference (glucagon; 6 mcg–placebo, p 0.041): -14.23 pg·h/mL
- Glucagon incremental AUC0–3 h, LS mean difference (glucagon; 6–9 mcg, p 0.934): 0.57 pg·h/mL
- Glucagon incremental AUC0–3 h, LS mean difference (glucagon; 6–12 mcg, p 0.945): -0.47 pg·h/mL
- Reduction of AUC0–3 h for glucagon (glucagon; 9 mcg/U ratio vs placebo/insulin): 59%
- Glucagon incremental AUC0–3 h, LS mean difference (glucagon; 9 mcg–placebo, p 0.034): -14.80 pg·h/mL
- Glucagon incremental AUC0–3 h, LS mean difference (glucagon; 9–12 mcg, p 0.879): -1.05 pg·h/mL
- Reduction of AUC0–3 h for glucagon (glucagon; 12 mcg/U ratio vs placebo/insulin): 55%
- Glucagon incremental AUC0–3 h, LS mean difference (glucagon; 12 mcg–placebo, p 0.046): -13.75 pg·h/mL
- Reduction of 0–3‐h glucagon increments (glucagon; [2]): > 50%
